# CHT allo act: allosterically activates the human high affinity choline transporter. Q9GZV3. CHT-expressing cells, membrane potential dye, choline EC20; hits give high values; LV-AA mutant CHT in HEK293 cells. B-score at 10 µM. 310,000 tested, 0.49% active. AID 488977;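 active = initial fluorescence not abnormally high and integrated response B-score, plate-corrected, over 3 SD above library mean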
# HSF-1 act: increases HSF-1 driven luciferase reporter signal; NIH3T3-HGL HSF-1 luciferase reporter, MG132, 8 h; 100% = twice DMSO control signal; activation, % at 9 µM; 300,000 tested, 1.7% active;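 active = mean replicate activation of at least 50% with a set share of replicates each reaching 50%; inconclusive = only one of those two conditions met; inactive = mean below 50% and too few replicates reaching it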;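 also: 0% = median of the neutral control wells and 100% = twice that signal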
# HSF1 inhib: HSF1 inhibition. NIH3T3-HGL HSE-luciferase, MG132-induced, luminescence 8 h; hits give low values. activity change, negative = inhibition, % at 7.5 µM (by protocol). 300,000 tested, 0.77% active. AID 2098;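 active = more than half of replicate wells show activity change below -50%, luminescence cut by over half; inconclusive = some wells, but at most half, below -50%; inactive = no replicate well below -50%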;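 also: luciferase reports HSF-1 transcriptional activity via heat shock element; 0% = median of DMSO wells and -100% = zero luminescence signal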
# Lipid droplet: modulators of hepatic lipid droplet formation | AML12 mouse hepatocytes, oleate lipid droplets, BODIPY imaging | inhibition, % at 6.5 µM | 240,000 tested, 0.4% active | AID 1656;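 active = lipid droplet intensity inhibited by at least 50%, with more than 500 cells counted; inconclusive = wells with under 300 cells, treated as cytotoxic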
#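 Assay system: AML12 hepatocytes (mouse); Probe or stimulus: oleic acid at 100 µM to induce lipid droplet formation; Dosing: compound at 6.5 µM only; Schedule: compound with oleate, overnight; Detection: fluorescence imaging, 20x objective, two fields per well; Measure: % inhibition of lipid droplet signal.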
# CHT inh: inhibits the human high affinity choline transporter. 310,000 tested, 0.86% active. CHT-expressing cells, membrane potential dye, choline response; hits give low values. Q9GZV3. B-score at 10 µM;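 active = B-score over 3 SD under the library average, and starting fluorescence ratio not unusually high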;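 also: choline stimulus applied at its EC90 after an EC20 pre-addition; B-score computed on integrated fluorescence ratio after choline addition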
# PHOSPHO1 inh: PHOSPHO1 (human) inhibition; Q8TCT1; recombinant PHOSPHO1, absorbance phosphatase assay; inhibition, % at 13.3 µM; 290,000 tested, 1.1% active; AID 1565; in the data active = inhibition above about 60%
# Target sequence (Q8TCT1 whole entry, looked up): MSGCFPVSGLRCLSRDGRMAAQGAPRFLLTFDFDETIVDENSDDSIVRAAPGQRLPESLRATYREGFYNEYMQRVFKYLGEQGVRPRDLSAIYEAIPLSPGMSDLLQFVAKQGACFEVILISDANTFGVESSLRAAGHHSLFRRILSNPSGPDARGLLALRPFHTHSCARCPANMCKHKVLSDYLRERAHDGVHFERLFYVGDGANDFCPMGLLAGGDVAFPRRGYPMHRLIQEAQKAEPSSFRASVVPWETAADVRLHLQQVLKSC
# * hit, by the source's call; i = inactive; ? = inconclusive; . = no result given. The list is not random: actives were taken first. Their share in the collection is about 4.9%.
SMILES,CHT allo act,HSF-1 act,HSF1 inhib,Lipid droplet,CHT inh,PHOSPHO1 inh
CCOC(=O)C1=C(C)N(CCCCCC(=O)O)C(=O)NC1c1ccccc1OC(=O)c1cccs1 (stereo not given),i,.,.,16,i,8
CC(=O)c1ccc(N2CCN(C(=O)c3n[nH]c4ccccc34)CC2)cc1,i,56*,25,4,i,27
CCC(C)(C)n1nnnc1C(c1ccc(O)c(OC)c1)N1CCN(c2nc3ccccc3s2)CC1 (stereo not given),i,.,.,.,i,68*
COc1ccc(/C=C2\CCc3ccccc3C2=O)cc1OC,i,68*,30,.,i,-8
CC(C)N(C(=O)COC(=O)c1ccccc1C(=O)c1ccc(Cl)c([N+](=O)[O-])c1)C(C)C,i,91*,74,12,i,-18
CCCCCC(=O)Nc1ccccc1N1CCOCC1,i,-12,-2,-2,i,7
CN(C)C1(CNC(=O)C2CCC(=O)N(CCc3ccc(Cl)cc3)C2)CCCCC1 (stereo not given),i,-10,-5,-12,i,18
CC1=NN(C(=O)c2ccccc2)C(O)(c2ccc(Br)cc2)C1 (stereo not given),i,83*,43,5,i,25
CN(CC(=O)Nc1cccc(F)c1)CC(=O)Nc1cccc(S(=O)(=O)N2CCCCCC2)c1,i,38,15,1,i,11
Cc1ccccc1NS(=O)(=O)c1ccc2[nH]cc(C(=O)NCCCN3CCOCC3)c(=O)c2c1,i,-9,-8,.,i,6
COc1ccc(/C=N/Nc2ccc(C(=O)O)cc2)cc1Br,i,-82,-78*,-2,i,-23
O=C(C1CC1)N1CCc2cc(Br)cc(S(=O)(=O)NCc3ccco3)c21,i,.,.,-21,i,-12
Cc1cc(=O)oc2cc(OCCc3ccccc3)ccc12,i,50,25,.,i,.
CCOC(=O)N1CCN(c2nc3ccc(C)cc3n3cnnc23)CC1,.,-2,-10,0,.,-3
COc1ccc(N(CC(=O)NN=C2CCCC2)S(=O)(=O)c2ccccc2)cc1Cl,i,6,2,-18,i,-17
Cn1c(C2CCCCC2)nc2c1c(=O)[nH]c(=O)n2Cc1ccccc1,i,2,6,5,i,30
COc1ccc(/C=N/NC(=O)c2cnccn2)cc1O,i,6,4,-2,i,-17
N/C(=N\OC(=O)COc1ccc(Cl)cc1Cl)c1ccccn1,i,74*,28,-8,i,16
COc1ccc(C)cc1NC(=O)Nc1cnccn1,i,-4,6,2,i,37
Cc1cccc(OCC(=O)NCC2CCCO2)c1C (stereo not given),i,-3,-6,2,i,16
Cc1cc(S(=O)(=O)Nc2ccc(C(=O)NCCCN3CCOCC3)cc2)ccc1F,i,-12,-17,.,i,.
CCOc1ccc2nc(NC(=O)c3ccco3)sc2c1,i,28,14,-2,i,24
CCCCCc1cc(=O)oc2c(C(CCN3CCCC(C)C3)c3cc(OC)c(OC)c(OC)c3)c(OC)cc(OC)c12 (stereo not given),i,-8,11,19,i,31
C=CCn1c(=O)c(C(=O)Nc2ccccc2C)c(O)c2ccccc21,.,75*,32,.,.,-23
COc1cc(/C=C2/SC(=Nc3ccc(O)cc3)NC2=O)ccc1O,i,-28,-26,2,i,55
SMILES,CHT allo act,HSF-1 act,HSF1 inhib,Lipid droplet,CHT inh,PHOSPHO1 inh
CCC(=O)N1CCN(c2ccc(NC(=O)c3ccccc3)cc2)CC1,i,2,-3,-12,i,63*
N#CC1=C(N)SC(N)=C(C#N)C1Cc1ccccc1,i,4,1,.,i,1
Cc1nc2ccc(S(=O)(=O)NCC(=O)NCCc3ccc(Cl)cc3)cc2s1,i,2,8,4,i,70*
COc1cc(/C=C/C(=O)c2ccc3c(c2)OCCO3)cc(Br)c1OCC(=O)N(C)C,i,243*,191,-20,i,28
CN(c1ccccc1)S(=O)(=O)c1nnc(NC(=O)C2CCCCC2)s1,i,-16,2,10,i,70*
CN(Cc1ccccc1)C(=O)c1ccccc1NC(=O)C1=CSCCO1,i,-79,-76*,6,i,15
COC(=O)c1c(C)[nH]c(C(=O)CSc2ncnc3sc(-c4ccccc4)cc23)c1C,i,-12,-8,2,i,-4
Cc1ccccc1Nc1nc(CSc2nnnn2-c2ccccc2)cs1,i,4,2,1,i,95*
Cc1ccc(OCc2nc(-c3cccs3)no2)c([N+](=O)[O-])c1,i,104*,55,1,i,16
Cc1noc2ncnc(Sc3ccc(Br)cc3)c12,i,153*,129,0,i,-27
CC1C=CCC2C(=O)N(c3ccc(Cl)cc3O)C(=O)C12 (stereo not given),i,6,-4,11,i,0
O=C(Nc1ccccc1N1CCCCC1)C1CCN(C(=O)c2ccc(Cl)cc2)CC1,i,-75,-67*,.,i,.
Cc1cc(=O)oc2cc(OCC(=O)NCCN3CCOCC3)c(Cl)cc12,i,18,-7,8,i,17
COc1ccc(S(=O)(=O)N2CCCCC2)cc1NC(=O)C1COc2ccccc2O1 (stereo not given),i,3,2,.,i,.
Cc1nc(-c2cccc(NC(=O)COc3ccc(Cl)cc3)c2)cs1,i,5,-1,10,i,66*
O=C(COC(=O)c1ccc(Br)cc1)NC1CCCC1,i,-5,3,-24,i,26
Nc1nc(-c2ccco2)cs1,i,2,-3,.,i,93*
CN(C)c1ccc(NC(=O)CSc2nnc(-c3cccs3)n2Cc2ccco2)cc1,i,-2,6,14,i,90*
CC(C)NC(=O)N(O)C1N(Cc2ccc3c(c2)OCO3)C(=S)SC1(C)C (stereo not given),i,-67,-58*,.,i,-6
COc1ccc(CCNCc2cc(C)n(-c3ccc(OC)cc3)c2C)cc1,i,67*,18,-32,i,28
CCOC(=O)Cc1cnc(NC(=O)c2ccccc2)s1,i,-59,-54*,.,i,12
CCOC(=O)Cc1csc(NC(=O)Nc2cccs2)n1,i,-66,-57*,.,i,.
CC(OC(=O)CN1C(=O)NC2(CCCC2)C1=O)C(=O)c1ccccc1 (stereo not given),i,-76,-70*,.,i,.
CCc1cccc(OCC(=O)Nc2ccc(S(=O)(=O)Nc3onc(C)c3C)cc2)c1,i,-82,-79*,.,i,-3
CN1CCSc2ccc(C(=O)NCc3cccc(F)c3)cc21,i,23,5,-4,i,7
